Published values pooled from the literature.
Protocols differ between the studies behind these lines.
Target: 5-hydroxytryptamine receptor 2C (HTR2C, Homo sapiens, UniProt P28335)
Sequence (P28335 33-458, as in one of the studies): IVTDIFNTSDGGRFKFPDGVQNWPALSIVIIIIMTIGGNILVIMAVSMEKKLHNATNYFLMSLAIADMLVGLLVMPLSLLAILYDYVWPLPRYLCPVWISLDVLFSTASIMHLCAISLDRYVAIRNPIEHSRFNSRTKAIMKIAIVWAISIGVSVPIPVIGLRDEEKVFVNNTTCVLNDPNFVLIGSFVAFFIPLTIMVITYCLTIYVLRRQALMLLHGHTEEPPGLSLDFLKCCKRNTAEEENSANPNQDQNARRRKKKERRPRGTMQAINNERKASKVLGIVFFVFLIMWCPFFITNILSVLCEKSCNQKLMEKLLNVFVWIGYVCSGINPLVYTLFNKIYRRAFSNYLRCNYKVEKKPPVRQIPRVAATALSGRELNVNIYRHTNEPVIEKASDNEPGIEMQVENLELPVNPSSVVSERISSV

Fc1ccc(CCCCN2CCN(c3ccccn3)CC2)cc1 — Ki (ligand displacement, radioligand): > 10000 nM
C#CCOCCOc1ccc2c3c1C1CCCC1N3CCNC2 (racemic) — EC50 (calcium signal, agonist, fluorescence): 53.4 nM
CC1Cc2ccccc2N1C(=O)NCCCCN(C)[C@@H]1Cc2cccc3[nH]c(=O)n(c23)C1 (mixture of isomers) — Ki (ligand displacement, radioligand): > 10000 nM
CNc1nc2cc(OCCCCN3CCC(c4cccc(Cl)c4Cl)CC3)ccc2s1 — Ki (cell-free assay, radioligand): 73 nM
OC[C@@]12C[C@@H]1[C@@H](n1cnc3c(N[C@@H](C4CCC4)C4CC4)nc(I)nc31)[C@H](O)[C@@H]2O — Kb (calcium signal, antagonist): 148 nM
O=C1c2ccccc2CCN1CCCCN1CCN(c2cccc(Cl)c2Cl)CC1 — Ki (ligand displacement, radioligand): 354 nM
CN(CCCCNC(=O)c1cc2ccccc2[nH]1)[C@@H]1Cc2cccc3[nH]c(=O)n(c23)C1 — Ki (ligand displacement, radioligand): 2440 nM
CN(Cc1ccc(NC(=O)C2=Cc3cc(-c4ccc(OCCCF)cc4)ccc3CCC2)cc1)C1CCOCC1 — Ki (ligand displacement, radioligand): 1020 nM
Cc1nc2cc(OCCCCN3CCN(c4cccc(Cl)c4Cl)CC3)ccc2s1 — Ki (cell-free assay, radioligand): 160 nM
CC(C)(C)c1cc(C(C)(C)CO)c(O)cc1NC(=O)c1c[nH]c2ccccc2c1=O — Ki (ligand displacement, radioligand): 1550 nM
C#CCOCCOCCOc1ccc2c3c1C1CCCC1N3CCNC2 (racemic) — EC50 (calcium signal, agonist, fluorescence): 237 nM
CCCCN1CCC(COC(=O)c2ccc(N)c(OCF)c2)CC1 — Ki (cell-free assay, radioligand): > 10000 nM
COc1cc(OC)c(C(=O)CCCCN2CCC3(CC2)NC(=O)NC3=O)cc1NS(=O)(=O)c1ccc(C(F)(F)F)cc1 — Ki (ligand displacement, radioligand): 0.99 nM
